Laboratory results reported in publication PMC5730364 (Investigative Ophthalmology & Visual Science, 2017).
Square brackets hold non-standard residues; d marks the D form. Peptide text beside a SMILES is read from it. Orn = NCCC[C@H](N)C(=O)O

How the values were obtained:
P. aeruginosa 19660_Xen5 = assay: Time-kill bactericidal activity, bioluminescence; format: cell-based, Pseudomonas aeruginosa; details: Fig. 2
Summary of the method: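 Luciferase-tagged strain grown from a single colony in LB at 37°C overnight with agitation, diluted 1:10 into fresh LB and grown 2 h at 37°C to mid-log. Adjusted by OD600 to 1 × 10⁷ CFU/mL and exposed to test compound at several concentrations for 0, 30, 60 and 120 min. Viable cells quantified noninvasively by bioluminescence imaging. Mean ± SE of triplicates from two independent experiments.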

S. aureus 49525_Xen36 = assay: Time-kill bactericidal activity, bioluminescence; format: cell-based, Staphylococcus aureus; details: 30 minutes' incubation, Fig. 4
Summary of the method: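 Bioluminescent S. aureus Xen36 was grown from a single colony in LB overnight at 37°C with agitation. It was diluted 1:10 into fresh LB for 2 h at 37°C to mid-log phase and adjusted by OD600 to 1 × 10⁷ CFU/mL. Then 100 μL per well was exposed to a concentration series of test peptide for 30 min. Viable-cell luminescence was read by IVIS Lumina imaging (open filter, binning 4, f-stop 1, 30 s count). Results are mean ± SE of triplicates from two independent experiments.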

[1] = system: corneal epithelial scrape wounds; assay: In vivo corneal epithelial wound healing; design: species or system C57BL/6 mice
Summary of the method: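 C57BL/6 mice (9–13 weeks) were anaesthetised with ketamine 100 mg/kg plus xylazine 10 mg/kg ip. A 2-mm diameter corneal epithelial scrape wound was made in the right eye with an Algerbrush. Then 5 μL of test peptide (2, 64 or 640 μg/mL) or PBS vehicle was applied topically immediately, 5 min later, and at 6, 12 and 18 h. Wounds were stained with 1.5 μL 1% sodium fluorescein every 6 h until closure (24 h), imaged, and their areas measured.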

| Compound | bactericidal activity following 60 minutes of exposure (P. aeruginosa 19660_Xen5; 60 minutes) | bactericidal activity against S. aureus (S. aureus 49525_Xen36) | wound closure vs vehicle ([1]; at 24 hours following topical ocular administration, 2, 64 or 640 μg/mL) | effect on corneal epithelial wound healing ([1]; mice, topical 5 μL RP444 2, 64 or 640 μg/mL at 0 h, 5 minutes, 6, 12, 18 hours post wound, two independent experiments, n = 7-10 mice/group) | bactericidal activity during the short incubation time period (P. aeruginosa 19660_Xen5; 2 hours) |
| --- | --- | --- | --- | --- | --- |
| NC[C@H]1O[C@H](O[C@H]2[C@H](O)[C@@H](O[C@H]3O[C@H](CO)[C@@H](O)[C@H](N)[C@H]3O)[C@H](N)C[C@@H]2N)[C@H](N)C[C@@H]1O [tobramycin] | bactericidal effects at 60 minutes | neither tobramycin nor vancomycin exhibited any bactericidal effect | – | – | – |
| C[C@H](NC(=O)[C@H](Cc1ccccc1)NC(=O)[C@H](C)NC(=O)[C@H](Cc1ccccc1)NC(=O)[C@H](CCCN)NC(=O)[C@H](C)NC(=O)[C@H](Cc1ccccc1)NC(=O)[C@H](CCCN)NC(=O)[C@H](CCCN)NC(=O)[C@H](C)NC(=O)[C@H](Cc1ccccc1)NC(=O)[C@H](CCCN)NC(=O)[C@H](CCCN)NC(=O)[C@H](Cc1ccccc1)NC(=O)[C@H](CCCN)NC(=O)[C@H](CCCN)NC(=O)[C@H](C)NC(=O)[C@H](Cc1ccccc1)NC(=O)[C@H](CCCN)NC(=O)[C@H](CCCN)NC(=O)[C@H](C)NC(=O)[C@@H](N)Cc1ccccc1)C(=O)N[C@@H](Cc1ccccc1)C(=O)O [RP444] (H-FA[Orn][Orn]FA[Orn][Orn]F[Orn][Orn]FA[Orn][Orn]FA[Orn]FAFAF-OH) | – | – | No statistically significant difference in closure | did not affect corneal epithelial wound healing | – |
| CN[C@H](CC(C)C)C(=O)N[C@H]1C(=O)N[C@@H](CC(N)=O)C(=O)N[C@H]2C(=O)N[C@H]3C(=O)N[C@H](C(=O)N[C@H](C(=O)O)c4cc(O)cc(O)c4-c4cc3ccc4O)[C@H](O)c3ccc(c(Cl)c3)Oc3cc2cc(c3O[C@@H]2O[C@H](CO)[C@@H](O)[C@H](O)[C@H]2O[C@H]2C[C@](C)(N)[C@H](O)[C@H](C)O2)Oc2ccc(cc2Cl)[C@H]1O [vancomycin] | – | neither tobramycin nor vancomycin exhibited any bactericidal effect | – | – | no evidence of bactericidal activity |
